Compound activity as filed in PubChem BioAssay.
MEKK2 WT-MEK5: raises or lowers MEK5 binding to wildtype human MEKK2 PB1 domain; hit rate 1.1% among 290,000; Q9Y2U5; bead flow cytometry, Alexa488-MEK5 binding to MEKK2 WT; actives lie on both sides; AID 1531; binding response (% of control), % at 10 µM; in the data active = binding response below about 67% or above about 130%
MEKK2mut PB1 HTS: signal of MEK5 binding to mutant human MEKK2 PB1 domain. hit rate 0.35% among 290,000. bead flow cytometry, Alexa488-MEK5 binding to MEKK2 mutant. percent response, % at 10 µM; in the data active = percent response above about 24%, passing the limit was not always enough
Arr AP2 block: human beta-arrestin and AP2 interaction inhibition; FITC-arrestin peptide / GST-AP2 beads, flow cytometry; AP2 beta2 appendage carries R879A mutation; inhibition, % at 10 µM; hit rate 0.31% among 340,000; AID 504490;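 active = inhibition above a set limit, near 3 SD of compounds lacking own fluorescence, cut at about 54% in these data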
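System: GST-AP2 R879A bound to glutathione beads, E. coli-expressed. Also added: 50 nM FITC-arrestin peptide. Schedule: compound with beads 12 min RT, then probe 1 h RT. Signal: bead flow cytometry, FITC channel. Read-out basis: percent response.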
MEKK3 PB1 HTS: MEKK3-MEK5 PB1 interaction, increase or decrease; bead-based flow cytometry, Alexa488-MEK5 binding to MEKK3; actives lie on both sides; 0 = blocked by unlabeled MEK5, 100 = vehicle; binding response (% of control), % at 10 µM; AID 1529; Q99759; hit rate 1.4% among 290,000;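 active = binding response more than 3 SD above or below the average of its plate-row segment, actives on both sides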;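 also: Alexa488 bead fluorescence after subtracting the streptavidin-only scavenger bead signal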
Target sequence (Q99759 whole entry, looked up): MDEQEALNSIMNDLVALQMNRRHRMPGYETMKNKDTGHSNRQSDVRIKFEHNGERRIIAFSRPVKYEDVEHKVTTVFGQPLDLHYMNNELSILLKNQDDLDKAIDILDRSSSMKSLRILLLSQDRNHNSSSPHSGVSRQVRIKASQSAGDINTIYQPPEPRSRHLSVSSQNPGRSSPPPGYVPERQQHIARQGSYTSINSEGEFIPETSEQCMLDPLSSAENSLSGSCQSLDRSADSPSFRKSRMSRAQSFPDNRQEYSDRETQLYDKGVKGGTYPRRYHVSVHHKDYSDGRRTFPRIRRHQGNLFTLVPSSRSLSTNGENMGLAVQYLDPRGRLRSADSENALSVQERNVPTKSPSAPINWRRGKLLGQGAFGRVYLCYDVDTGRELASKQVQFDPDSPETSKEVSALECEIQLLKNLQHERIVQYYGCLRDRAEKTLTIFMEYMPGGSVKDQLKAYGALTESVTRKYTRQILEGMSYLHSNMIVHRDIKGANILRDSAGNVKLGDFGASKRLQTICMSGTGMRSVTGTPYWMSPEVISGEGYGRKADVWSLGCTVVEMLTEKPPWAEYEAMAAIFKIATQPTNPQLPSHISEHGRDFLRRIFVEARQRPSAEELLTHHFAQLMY
MEKK2wt confirm: raises or lowers MEK5 binding to wildtype human MEKK2, retest. shares compounds with MEKK3 PB1 HTS. bead flow cytometry, Alexa488-MEK5 binding to MEKK2 WT; actives lie on both sides. binding response (% of control), % at 10 µM. hit rate 2.4% among 5,900; in the data active = binding response below about 16% or above about 210%; inactive = in between
MEKK2mut confirm: signal of MEK5 binding to mutant human MEKK2, retest. shares compounds with MEKK3 PB1 HTS. bead flow cytometry, Alexa488-MEK5 binding to MEKK2 mutant. percent response, % at 10 µM. hit rate 2% among 5,900; in the data active = percent response mostly above about 71%, no sharp cut-off; inactive = mostly below about 38%;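 also: higher means compound restores mutant binding toward wildtype level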
MEKK3 confirm: MEKK3-MEK5 PB1 inhibition, single concentration confirmation | shares compounds with MEKK3 PB1 HTS | bead flow cytometry, Alexa488-MEK5 binding to MEKK3; active compounds read low | binding response (% of control), % at 10 µM | hit rate 1.8% among 5,900 | AID 1894;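 active = binding response below 72% of control, or above a set upper limit, though filed actives all read lower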;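 also: lower values mean stronger disruption of MEK5 binding to MEKK3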
A number is an active result; [ ] = another dose, or the depositor's remark. Most compounds without a hit are left out; they make up all but 2.3% or so of the library.

Results for Cc1ccc(-n2ncc(C(=O)Nc3cc(Cl)cc(Cl)c3)c2C2CCNCC2)cc1C ?
MEKK2 WT-MEK5: 216; MEKK2mut PB1 HTS: 58; Arr AP2 block: inactive; MEKK3 PB1 HTS: inactive; MEKK2wt confirm: inactive; MEKK2mut confirm: inactive; MEKK3 confirm: inactive

What do the screens show for `CN(C)CCNC(=O)COc1ccc(C23CC4CC(CC(C4)C2)C3)cc1`?
MEKK2 WT-MEK5: 151; MEKK2mut PB1 HTS: inactive; Arr AP2 block: inactive; MEKK3 PB1 HTS: inactive; MEKK2wt confirm: inactive; MEKK2mut confirm: inactive; MEKK3 confirm: inactive

Results for O=C1CCCc2cc3c(cc21)CC1(C3)Cc2cc3c(cc2C1)C(=O)CCC3 ?
MEKK2 WT-MEK5: inactive; MEKK2mut PB1 HTS: inactive; Arr AP2 block: inactive; MEKK3 PB1 HTS: inactive

Results for COc1ccc(C(=O)/C=C/c2cn(CC(O)CN3CCN(C)CC3)c3ccccc23)cc1OC (configuration not stated) ?
MEKK2 WT-MEK5: inactive; MEKK2mut PB1 HTS: inactive; Arr AP2 block: inactive; MEKK3 PB1 HTS: inactive

What do the screens show for `CCOC(=O)N1CCN(C(=O)CN(c2ccccc2OC)S(=O)(=O)c2ccc(C)cc2)CC1`?
MEKK2 WT-MEK5: 18.0[inhibitor]; MEKK2mut PB1 HTS: inactive; Arr AP2 block: inactive; MEKK3 PB1 HTS: 12.0[inhibitor]; MEKK2wt confirm: inactive; MEKK2mut confirm: inactive; MEKK3 confirm: inactive

What do the screens show for `CCCN(CCC)CC(O)Cn1cc(/C=C/C(=O)c2ccccc2)c2ccccc21` (configuration not stated)?
MEKK2 WT-MEK5: 154.0; MEKK2mut PB1 HTS: inactive; Arr AP2 block: inactive; MEKK3 PB1 HTS: inactive; MEKK2wt confirm: inactive; MEKK2mut confirm: inactive; MEKK3 confirm: inactive

What do the screens show for `COc1cccc(NC(=O)CSc2ncc(S(=O)(=O)c3ccccc3)c(=O)[nH]2)c1`?
MEKK2 WT-MEK5: inactive; MEKK2mut PB1 HTS: inactive; Arr AP2 block: inactive; MEKK3 PB1 HTS: 134.0; MEKK2wt confirm: inactive; MEKK2mut confirm: inactive; MEKK3 confirm: inactive

Results for COC(=O)CCSCC(=O)N1N=C(c2ccc(Br)cc2)CC1c1cccc(OC)c1OC (configuration not stated) ?
MEKK2 WT-MEK5: inactive; MEKK2mut PB1 HTS: inactive; Arr AP2 block: inactive; MEKK3 PB1 HTS: inactive

How did O=C(Nc1ccc(Cl)cc1)Nc1ccc2c(c1)N1CCN=C1S2 do in these assays?
MEKK2 WT-MEK5: 141; MEKK2mut PB1 HTS: inactive; Arr AP2 block: inactive; MEKK3 PB1 HTS: inactive; MEKK2wt confirm: inactive; MEKK2mut confirm: inactive; MEKK3 confirm: inactive

What do the screens show for `CCCCCN=C(N)N/N=C/c1c[nH]c2ccc(OC)cc12`?
MEKK2 WT-MEK5: 263.0; MEKK2mut PB1 HTS: 40.0; Arr AP2 block: inactive; MEKK3 PB1 HTS: inactive; MEKK2wt confirm: inactive; MEKK2mut confirm: inactive; MEKK3 confirm: inactive

How did CCCn1c(N)c(N(CCOC)C(=O)c2ccc(S(=O)(=O)N3CCOCC3)cc2)c(=O)[nH]c1=O do in these assays?
Arr AP2 block: inactive

Results for CC1(C)O[C@@H]2C[C@H]3[C@@H]4CCC5=CC(=O)C=C[C@]5(C)[C@@]4(F)[C@@H](O)C[C@]3(C)[C@]2(C(=O)CO)O1 ?
MEKK2 WT-MEK5: inactive; MEKK2mut PB1 HTS: inactive; Arr AP2 block: inactive; MEKK3 PB1 HTS: inactive

How did Nc1ccccc1Nc1cc(-c2ccccc2)nn1-c1ccccc1 do in these assays?
MEKK2 WT-MEK5: inactive; MEKK2mut PB1 HTS: inactive; Arr AP2 block: inactive; MEKK3 PB1 HTS: inactive

Results for Cc1ccc(Cl)cc1NC(=O)NCc1ccccn1 ?
MEKK2 WT-MEK5: inactive; MEKK2mut PB1 HTS: inactive; Arr AP2 block: inactive; MEKK3 PB1 HTS: inactive

How did Cc1cccc(N2C(=O)c3cccc(Oc4ccc(Cl)cc4)c3C2=O)c1 do in these assays?
MEKK2 WT-MEK5: inactive; MEKK2mut PB1 HTS: inactive; Arr AP2 block: inactive; MEKK3 PB1 HTS: 130; MEKK2wt confirm: inactive; MEKK2mut confirm: inactive; MEKK3 confirm: inactive

What do the screens show for `COc1ccccc1C(=O)Nc1ccnn1C1CCN(Cc2cn(C)c3ccccc23)CC1`?
MEKK2 WT-MEK5: inactive; MEKK2mut PB1 HTS: inactive; Arr AP2 block: inactive; MEKK3 PB1 HTS: inactive

Results for CC(=O)N1CCN(c2ccc(Nc3ncnc4c3oc3ccccc34)cc2)CC1 ?
MEKK2 WT-MEK5: inactive; MEKK2mut PB1 HTS: inactive; Arr AP2 block: inactive; MEKK3 PB1 HTS: 81[inhibitor]; MEKK2wt confirm: inactive; MEKK2mut confirm: inactive; MEKK3 confirm: inactive

Results for COC(=O)CN(C#N)c1nc(C)cc(C)n1 ?
MEKK2 WT-MEK5: inactive; MEKK2mut PB1 HTS: inactive; Arr AP2 block: inactive; MEKK3 PB1 HTS: 133; MEKK2wt confirm: inactive; MEKK2mut confirm: inactive; MEKK3 confirm: inactive

How did Cc1[nH]c2ccccc2c1CN1CCC(Cc2ccccc2)CC1 do in these assays?
MEKK2 WT-MEK5: 145; MEKK2mut PB1 HTS: inactive; Arr AP2 block: inactive; MEKK3 PB1 HTS: inactive; MEKK2wt confirm: inactive; MEKK2mut confirm: inactive; MEKK3 confirm: inactive

Results for CC1CC(C)CN(C(=O)CN2CCN(Cc3ccc(Cl)cc3)C2=O)C1 (configuration not stated) ?
MEKK2 WT-MEK5: inactive; MEKK2mut PB1 HTS: inactive; Arr AP2 block: inactive; MEKK3 PB1 HTS: 128.0; MEKK2wt confirm: inactive; MEKK2mut confirm: inactive; MEKK3 confirm: inactive

What do the screens show for `Cc1ccc(-n2nc(-c3ccccc3)cc2Nc2ccccc2N)cc1`?
MEKK2 WT-MEK5: inactive; MEKK2mut PB1 HTS: inactive; Arr AP2 block: inactive; MEKK3 PB1 HTS: 139.0; MEKK2wt confirm: inactive; MEKK2mut confirm: inactive; MEKK3 confirm: inactive

Results for O=[N+]([O-])c1ccc(-c2nc(Nc3cccc(O)c3)c3ccccc3n2)cc1 ?
MEKK2 WT-MEK5: 146; MEKK2mut PB1 HTS: inactive; Arr AP2 block: inactive; MEKK3 PB1 HTS: inactive; MEKK2wt confirm: inactive; MEKK2mut confirm: inactive; MEKK3 confirm: inactive

Results for CCOC(=O)C1(Cc2ccc(Cl)cc2)CCN(C(=O)CCc2ccncc2)CC1 ?
MEKK2 WT-MEK5: inactive; MEKK2mut PB1 HTS: inactive; Arr AP2 block: inactive; MEKK3 PB1 HTS: inactive

What do the screens show for `Cc1cc(NCCCn2ccnc2)n2ncc(-c3ccc(Cl)cc3)c2n1`?
MEKK2 WT-MEK5: inactive; MEKK2mut PB1 HTS: inactive; Arr AP2 block: inactive; MEKK3 PB1 HTS: inactive

Results for O=C(O)/C=C/C(=O)Nc1cccc2cccnc12 ?
MEKK2 WT-MEK5: inactive; MEKK2mut PB1 HTS: inactive; Arr AP2 block: inactive; MEKK3 PB1 HTS: inactive

How did CCCC(=O)NC(=S)NNC(=O)c1ccc([N+](=O)[O-])cc1 do in these assays?
MEKK2 WT-MEK5: inactive; MEKK2mut PB1 HTS: inactive; Arr AP2 block: inactive; MEKK3 PB1 HTS: 133.0; MEKK2wt confirm: inactive; MEKK2mut confirm: inactive; MEKK3 confirm: inactive

What do the screens show for `NC1=NC[C@H](Cc2ccc(O)cc2)N1CCCCC1CCCCC1`?
MEKK2 WT-MEK5: 184[inhibitor]; MEKK2mut PB1 HTS: inactive; Arr AP2 block: inactive; MEKK3 PB1 HTS: inactive; MEKK2wt confirm: inactive; MEKK2mut confirm: inactive; MEKK3 confirm: inactive

What do the screens show for `CN(C)CCN=Cc1c(O)n(Cc2ccc3c(c2)OCO3)c(=O)c2ccccc12`?
MEKK2 WT-MEK5: inactive; MEKK2mut PB1 HTS: inactive; Arr AP2 block: inactive; MEKK3 PB1 HTS: inactive

How did COc1cc(OC)cc(C(=O)N[C@H](C(=O)NC2CCCc3ccccc32)C(C)C)c1 (some centres not stated) do in these assays?
Arr AP2 block: inactive
